Experimental findings from ChEMBL document CHEMBL4043093, “2-Oxo-3, 4-dihydropyrimido[4, 5-d]pyrimidinyl derivatives as new irreversible pan fibroblast growth factor receptor (FGFR) inhibitors” (Eur J Med Chem, 2017) are described below.

Assay [1] concerns Epidermal growth factor receptor (Homo sapiens), P00533 [T790M]. The assay is described as follows: Inhibition of human partial length EGFR T790M mutant (R669 to G1022 residues) expressed in HEK293 cells assessed as residual activity at 1000 nM after 30 mins by Kinomescan method relative to control. Format: cell-based. The gist of the method:
(§1)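 KINOMEscan binding panel of 456 kinases, with the test compound at a single concentration of 1 µM. Read-out is Percent Control.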

For assay [2], the target named is Serine/threonine-protein kinase Sgk2 (Homo sapiens) (UniProt Q9HBY8). The experiment in a line: Inhibition of wild-type human partial length SGK2 (L54 to C427 residues) expressed in HEK293 cells assessed as residual activity at 1000 nM after 30 mins by Kinomescan method relative to control. The assay is classed as cell-based.
Assay [3] concerns the target Serine/threonine-protein kinase mTOR (Homo sapiens) (UniProt P42345). The experiment in a line: Inhibition of wild-type human partial length MTOR (L1382 to W2549 residues) expressed in HEK293 cells assessed as residual activity at 1000 nM after 30 mins by Kinomescan method relative to control. The assay is classed as cell-based.
In assay [4] the target is Ribosomal protein S6 kinase alpha-4 (Homo sapiens) (UniProt O75676). The experiment in a line: Inhibition of wild-type human partial length C-terminal RPS6KA4 kinase domain 2 (M375 to T705 residues) expressed in HEK293 cells assessed as residual activity at 1000 nM after 30 mins by Kinomescan method relative to control. The assay is classed as cell-based.
Assay [5] has as its target Serine/threonine-protein kinase pim-2 (Homo sapiens) (UniProt Q9P1W9). The assay is described as follows: Inhibition of wild-type human partial length PIM2 (M1 to E291 residues) expressed in Escherichia coli BL21 assessed as residual activity at 1000 nM after 30 mins by Kinomescan method relative to control.
Assay [6] has as its target Receptor-interacting serine/threonine-protein kinase 1 (Homo sapiens) (UniProt Q13546). The assay is described as follows: Inhibition of wild-type human partial length RIPK1 (M1 to K305 residues) expressed in Escherichia coli BL21 assessed as residual activity at 1000 nM after 30 mins by Kinomescan method relative to control.
In assay [7] the target is Interleukin-1 receptor-associated kinase 1 (Homo sapiens) (UniProt P51617). The assay is described as follows: Inhibition of wild-type human partial length IRAK1 (R194 to S712 residues) expressed in HEK293 cells assessed as residual activity at 1000 nM after 30 mins by Kinomescan method relative to control. The assay is classed as cell-based.
Chain of Interleukin-1 receptor-associated kinase 1 (Homo sapiens) (P51617 whole entry, looked up, the tested form may be a part): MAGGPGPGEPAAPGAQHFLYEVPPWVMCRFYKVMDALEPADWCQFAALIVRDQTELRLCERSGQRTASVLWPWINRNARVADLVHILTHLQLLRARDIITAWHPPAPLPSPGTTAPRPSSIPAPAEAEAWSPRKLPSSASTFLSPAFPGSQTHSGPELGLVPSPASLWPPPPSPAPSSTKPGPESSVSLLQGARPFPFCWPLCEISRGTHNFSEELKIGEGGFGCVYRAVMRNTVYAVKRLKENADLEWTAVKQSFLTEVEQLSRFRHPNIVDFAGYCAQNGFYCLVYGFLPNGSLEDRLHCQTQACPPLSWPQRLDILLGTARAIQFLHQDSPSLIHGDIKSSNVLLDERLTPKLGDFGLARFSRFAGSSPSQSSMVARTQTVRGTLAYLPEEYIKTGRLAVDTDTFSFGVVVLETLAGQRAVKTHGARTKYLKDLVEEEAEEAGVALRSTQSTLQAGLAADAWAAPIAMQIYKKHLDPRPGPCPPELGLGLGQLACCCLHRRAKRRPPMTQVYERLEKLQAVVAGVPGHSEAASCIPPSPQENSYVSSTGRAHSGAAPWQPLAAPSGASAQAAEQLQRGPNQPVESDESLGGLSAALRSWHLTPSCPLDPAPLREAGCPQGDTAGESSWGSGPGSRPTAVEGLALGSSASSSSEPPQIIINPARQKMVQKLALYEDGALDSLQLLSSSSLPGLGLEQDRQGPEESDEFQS
The subject of assay [8] is Epidermal growth factor receptor (Homo sapiens), P00533 [UNDEFINED MUTATION]. The experiment in a line: Inhibition of human partial length EGFR E746-A750del mutant expressed in Escherichia coli BL21 assessed as residual activity at 1000 nM after 30 mins by Kinomescan method relative to control. The gist of the method:
as §1

Assay [9] deals with Serine/threonine-protein kinase OSR1 (Homo sapiens) (UniProt O95747). The assay is described as follows: Inhibition of wild-type human full length OSR1 (M1 to S527 residues) expressed in HEK293 cells assessed as residual activity at 1000 nM after 30 mins by Kinomescan method relative to control. Format: cell-based. The gist of the method: (§2)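 Single-concentration screen at 1 µM across a 456-kinase KINOMEscan panel. The read-out is Percent Control for each kinase.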

Assay [10] has as its target Serine/threonine-protein kinase RIO2 (Homo sapiens) (UniProt Q9BVS4). The assay is described as follows: Inhibition of wild-type human partial length RIOK2 (M1 to D313 residues) expressed in HEK293 cells assessed as residual activity at 1000 nM after 30 mins by Kinomescan method relative to control. Format: cell-based.
Assay [11] deals with Cyclin-dependent kinase 18 (Homo sapiens) (UniProt Q07002). The experiment in a line: Inhibition of wild-type human full length PCTK3 (M3 to F474 residues) expressed in Escherichia coli BL21 assessed as residual activity at 1000 nM after 30 mins by Kinomescan method relative to control. The gist of the method: as §2
Chain of Cyclin-dependent kinase 18 (Homo sapiens) (Q07002 whole entry, the tested form may be a part): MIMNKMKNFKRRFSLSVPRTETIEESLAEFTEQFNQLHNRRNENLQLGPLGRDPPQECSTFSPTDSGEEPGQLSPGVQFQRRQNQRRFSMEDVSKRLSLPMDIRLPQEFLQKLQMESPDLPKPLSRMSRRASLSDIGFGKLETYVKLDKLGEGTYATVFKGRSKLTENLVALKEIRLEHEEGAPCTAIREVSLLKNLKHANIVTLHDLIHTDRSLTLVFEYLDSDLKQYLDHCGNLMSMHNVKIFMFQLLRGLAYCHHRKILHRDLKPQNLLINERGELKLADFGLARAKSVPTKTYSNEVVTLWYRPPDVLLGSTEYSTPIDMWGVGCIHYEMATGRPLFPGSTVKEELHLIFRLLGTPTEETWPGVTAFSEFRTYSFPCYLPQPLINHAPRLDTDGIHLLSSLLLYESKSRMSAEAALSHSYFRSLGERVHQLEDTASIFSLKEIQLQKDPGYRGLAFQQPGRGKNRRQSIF
Assay [12] has as its target Mitogen-activated protein kinase 1 (Homo sapiens) (UniProt P28482). The experiment in a line: Inhibition of wild-type human full length ERK2 (M1 to S360 residues) expressed in Escherichia coli BL21 assessed as residual activity at 1000 nM after 30 mins by Kinomescan method relative to control. The gist of the method:
as §2

Assay [13] deals with Serine/threonine-protein kinase WNK2 (Homo sapiens) (UniProt Q9Y3S1). The assay is described as follows: Inhibition of wild-type human partial length WNK2 (V47 to D482 residues) expressed in HEK293 cells assessed as residual activity at 1000 nM after 30 mins by Kinomescan method relative to control. The assay is classed as cell-based.
Assay [14] concerns the target Serine/threonine-protein kinase TBK1 (Homo sapiens) (UniProt Q9UHD2). The assay is described as follows: Inhibition of wild-type human full length TBK1 (M1 to L729 residues) expressed in HEK293 cells assessed as residual activity at 1000 nM after 30 mins by Kinomescan method relative to control. Format: cell-based.
In assay [15] the test system is Epidermal growth factor receptor (Homo sapiens), P00533 [UNDEFINED MUTATION]. The assay is described as follows: Inhibition of human partial length EGFR S752-I759del mutant expressed in Escherichia coli BL21 assessed as residual activity at 1000 nM after 30 mins by Kinomescan method relative to control. The gist of the method:
as §1

The target in assay [16] is Casein kinase I isoform epsilon (Homo sapiens) (UniProt P49674). The assay is described as follows: Inhibition of wild-type human full length CSNK1E (M1 to K416 residues) expressed in Escherichia coli BL21 assessed as residual activity at 1000 nM after 30 mins by Kinomescan method relative to control. A digest of the protocol:
(§3)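 Single-point screen at a fixed 1 µM, run within a 456-kinase DiscoveRx KINOMEscan panel. Each kinase's read-out is Percent Control, i.e. signal relative to a control without compound. Hits were scored by a Percent Control < 35 cut-off, and an S(35) selectivity score was calculated across the non-mutant kinases.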

Assay [17] deals with Casein kinase I isoform alpha (Homo sapiens) (UniProt P48729). The assay is described as follows: Inhibition of wild-type human partial length CSNK1A1 (M1 to L450 residues) expressed in HEK293 cells assessed as residual activity at 1000 nM after 30 mins by Kinomescan method relative to control. Format: cell-based.
Chain of Casein kinase I isoform alpha (Homo sapiens) (P48729 2-337 limits assumed): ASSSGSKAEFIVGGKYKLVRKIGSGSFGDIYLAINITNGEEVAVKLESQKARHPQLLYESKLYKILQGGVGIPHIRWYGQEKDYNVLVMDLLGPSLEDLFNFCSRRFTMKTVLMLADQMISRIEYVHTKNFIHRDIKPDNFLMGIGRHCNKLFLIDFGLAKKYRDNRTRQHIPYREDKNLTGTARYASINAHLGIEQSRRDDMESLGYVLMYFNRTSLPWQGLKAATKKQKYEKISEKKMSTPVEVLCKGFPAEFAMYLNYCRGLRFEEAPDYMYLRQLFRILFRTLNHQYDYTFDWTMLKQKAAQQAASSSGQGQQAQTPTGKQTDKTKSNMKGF
Assay [18] concerns the target Dual specificity testis-specific protein kinase 1 (Homo sapiens) (UniProt Q15569). The assay is described as follows: Inhibition of wild-type human full length TESK1 (R37 to S626 residues) expressed in Escherichia coli BL21 assessed as residual activity at 1000 nM after 30 mins by Kinomescan method relative to control.
Assay [19] deals with Hepatocyte growth factor receptor (Homo sapiens), P08581 [M1250T]. The assay is described as follows: Inhibition of human partial length MET M1250T mutant (D1010 to S1367 residues) expressed in Escherichia coli BL21 assessed as residual activity at 1000 nM after 30 mins by Kinomescan method relative to control. A digest of the protocol:
as §1

Assay [20] has as its target Mitogen-activated protein kinase kinase kinase 13 (Homo sapiens) (UniProt O43283). The experiment in a line: Inhibition of wild-type human full length LZK (M1 to W966 residues) expressed in HEK293 cells assessed as residual activity at 1000 nM after 30 mins by Kinomescan method relative to control. Format: cell-based. A digest of the protocol:
as §2

Assay [21] addresses Cytoplasmic tyrosine-protein kinase BMX (Homo sapiens) (UniProt P51813). The experiment in a line: Inhibition of wild-type human full length BMX (M1 to H675 residues) expressed in Escherichia coli BL21 assessed as residual activity at 1000 nM after 30 mins by Kinomescan method relative to control. The gist of the method:
as §3

The target in assay [22] is Vascular endothelial growth factor receptor 1 (Homo sapiens) (UniProt P17948). The experiment in a line: Inhibition of wild-type human partial length FLT1 (R781 to F1239 residues) expressed in Escherichia coli BL21 assessed as residual activity at 1000 nM after 30 mins by Kinomescan method relative to control.

Each structure is given as a SMILES string.

Chain of Serine/threonine-protein kinase RIO2 (Homo sapiens) (Q9BVS4 whole entry, looked up, the tested form may be a part): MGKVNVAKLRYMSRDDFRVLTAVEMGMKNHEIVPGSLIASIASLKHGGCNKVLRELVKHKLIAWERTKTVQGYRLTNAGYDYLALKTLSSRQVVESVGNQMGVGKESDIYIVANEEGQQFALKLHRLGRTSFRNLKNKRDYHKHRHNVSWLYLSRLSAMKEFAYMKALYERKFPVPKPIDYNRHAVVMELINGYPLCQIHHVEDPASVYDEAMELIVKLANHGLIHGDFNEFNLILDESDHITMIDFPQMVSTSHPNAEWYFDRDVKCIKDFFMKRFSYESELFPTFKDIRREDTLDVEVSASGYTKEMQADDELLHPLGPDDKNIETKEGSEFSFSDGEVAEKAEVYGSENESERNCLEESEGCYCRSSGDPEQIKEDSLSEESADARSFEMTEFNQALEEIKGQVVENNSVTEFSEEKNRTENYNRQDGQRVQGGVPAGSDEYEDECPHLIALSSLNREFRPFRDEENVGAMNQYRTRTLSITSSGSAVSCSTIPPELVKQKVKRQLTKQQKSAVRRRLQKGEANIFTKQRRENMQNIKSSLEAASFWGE
Chain of Receptor-interacting serine/threonine-protein kinase 1 (Homo sapiens) (Q13546 whole entry, the tested form may be a part): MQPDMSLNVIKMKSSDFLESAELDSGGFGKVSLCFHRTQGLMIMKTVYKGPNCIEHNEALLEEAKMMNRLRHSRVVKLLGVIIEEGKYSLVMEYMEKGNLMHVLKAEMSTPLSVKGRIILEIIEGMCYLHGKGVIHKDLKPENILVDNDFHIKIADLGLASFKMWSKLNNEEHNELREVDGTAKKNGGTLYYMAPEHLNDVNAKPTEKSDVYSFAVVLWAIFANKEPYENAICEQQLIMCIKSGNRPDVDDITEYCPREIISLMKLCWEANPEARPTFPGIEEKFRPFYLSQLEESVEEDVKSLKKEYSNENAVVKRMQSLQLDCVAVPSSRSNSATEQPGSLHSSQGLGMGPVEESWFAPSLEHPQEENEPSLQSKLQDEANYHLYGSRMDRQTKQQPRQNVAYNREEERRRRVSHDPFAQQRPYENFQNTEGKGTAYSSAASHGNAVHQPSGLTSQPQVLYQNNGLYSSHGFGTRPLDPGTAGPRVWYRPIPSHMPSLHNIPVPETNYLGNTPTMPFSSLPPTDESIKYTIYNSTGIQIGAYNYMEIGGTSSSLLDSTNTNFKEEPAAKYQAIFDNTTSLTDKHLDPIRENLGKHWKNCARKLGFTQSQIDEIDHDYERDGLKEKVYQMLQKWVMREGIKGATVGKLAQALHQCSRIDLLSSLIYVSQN
Chain of Dual specificity testis-specific protein kinase 1 (Homo sapiens) (Q15569 whole entry, looked up, the tested form may be a part): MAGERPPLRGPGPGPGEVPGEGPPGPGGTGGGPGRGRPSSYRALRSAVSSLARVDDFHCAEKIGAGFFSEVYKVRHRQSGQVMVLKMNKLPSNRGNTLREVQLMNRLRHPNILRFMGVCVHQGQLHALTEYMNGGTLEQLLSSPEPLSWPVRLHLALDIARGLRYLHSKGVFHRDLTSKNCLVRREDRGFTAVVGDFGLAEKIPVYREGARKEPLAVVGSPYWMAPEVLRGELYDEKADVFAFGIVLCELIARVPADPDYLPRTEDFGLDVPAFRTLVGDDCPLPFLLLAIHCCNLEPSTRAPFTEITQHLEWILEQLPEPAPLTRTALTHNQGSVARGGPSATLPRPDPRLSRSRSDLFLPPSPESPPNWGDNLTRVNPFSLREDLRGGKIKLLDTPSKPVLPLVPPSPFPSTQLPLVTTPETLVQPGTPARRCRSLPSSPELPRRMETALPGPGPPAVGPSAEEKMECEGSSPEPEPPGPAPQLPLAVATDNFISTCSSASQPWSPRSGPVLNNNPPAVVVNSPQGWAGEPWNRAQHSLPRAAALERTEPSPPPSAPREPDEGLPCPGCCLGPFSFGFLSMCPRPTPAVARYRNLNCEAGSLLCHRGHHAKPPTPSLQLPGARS
Chain of Mitogen-activated protein kinase kinase kinase 13 (Homo sapiens) (O43283 whole entry, the tested form may be a part): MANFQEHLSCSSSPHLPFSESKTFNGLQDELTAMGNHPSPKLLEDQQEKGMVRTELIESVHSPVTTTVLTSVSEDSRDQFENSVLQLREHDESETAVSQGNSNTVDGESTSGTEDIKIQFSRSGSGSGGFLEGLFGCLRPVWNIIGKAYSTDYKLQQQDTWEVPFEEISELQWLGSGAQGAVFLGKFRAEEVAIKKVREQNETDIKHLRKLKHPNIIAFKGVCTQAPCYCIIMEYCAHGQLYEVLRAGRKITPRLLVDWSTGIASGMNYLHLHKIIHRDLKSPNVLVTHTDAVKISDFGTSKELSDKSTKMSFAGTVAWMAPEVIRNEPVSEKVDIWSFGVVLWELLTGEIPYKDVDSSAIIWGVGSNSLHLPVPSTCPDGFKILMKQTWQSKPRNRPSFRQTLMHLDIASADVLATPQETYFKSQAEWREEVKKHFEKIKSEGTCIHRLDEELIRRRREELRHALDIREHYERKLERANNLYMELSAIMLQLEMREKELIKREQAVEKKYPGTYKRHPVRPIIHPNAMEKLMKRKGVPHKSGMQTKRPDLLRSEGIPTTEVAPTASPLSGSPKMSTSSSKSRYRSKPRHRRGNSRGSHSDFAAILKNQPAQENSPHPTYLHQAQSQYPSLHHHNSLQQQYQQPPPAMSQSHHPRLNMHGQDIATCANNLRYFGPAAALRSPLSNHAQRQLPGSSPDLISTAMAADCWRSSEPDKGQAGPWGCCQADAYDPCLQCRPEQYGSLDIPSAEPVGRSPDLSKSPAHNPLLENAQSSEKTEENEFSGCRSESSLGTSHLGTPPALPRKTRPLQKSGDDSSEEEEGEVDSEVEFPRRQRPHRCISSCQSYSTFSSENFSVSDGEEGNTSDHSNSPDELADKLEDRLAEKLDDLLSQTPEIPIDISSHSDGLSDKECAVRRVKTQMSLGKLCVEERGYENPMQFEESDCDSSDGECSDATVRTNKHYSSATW
Chain of Serine/threonine-protein kinase pim-2 (Homo sapiens) (Q9P1W9 whole entry, looked up, the tested form may be a part): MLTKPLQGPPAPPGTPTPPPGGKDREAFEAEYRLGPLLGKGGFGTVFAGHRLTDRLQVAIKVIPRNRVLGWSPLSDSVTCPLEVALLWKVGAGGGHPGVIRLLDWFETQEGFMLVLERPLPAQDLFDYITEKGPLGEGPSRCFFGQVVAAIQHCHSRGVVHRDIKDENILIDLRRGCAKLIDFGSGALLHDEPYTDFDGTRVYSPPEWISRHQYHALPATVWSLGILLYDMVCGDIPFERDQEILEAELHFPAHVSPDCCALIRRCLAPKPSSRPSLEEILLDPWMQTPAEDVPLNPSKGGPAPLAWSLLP
Chain of Mitogen-activated protein kinase 1 (Homo sapiens) (P28482 whole entry, the tested form may be a part): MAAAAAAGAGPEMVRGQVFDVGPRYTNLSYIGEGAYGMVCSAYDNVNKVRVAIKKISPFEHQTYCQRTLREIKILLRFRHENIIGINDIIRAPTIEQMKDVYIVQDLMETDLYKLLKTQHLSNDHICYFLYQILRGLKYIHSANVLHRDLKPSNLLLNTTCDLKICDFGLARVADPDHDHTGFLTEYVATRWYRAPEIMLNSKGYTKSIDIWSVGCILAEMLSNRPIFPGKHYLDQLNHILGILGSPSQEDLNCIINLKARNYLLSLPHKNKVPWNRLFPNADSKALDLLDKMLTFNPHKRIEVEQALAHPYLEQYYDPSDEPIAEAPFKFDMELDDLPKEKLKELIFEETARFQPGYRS

As for `COc1cc(OC)c(Cl)c(N2Cc3cnc(Nc4ccc(F)cc4)nc3N(C3CCN(C(=O)/C=C/CN(C)C)CC3)C2=O)c1Cl`, the Activity is 94% in assay [1]; 100% in assay [2]; 93% in assay [3]; 93% in assay [4]; 83% in assay [5]; 100% in [6]. Moreover, the Activity in assay [7] is 98%; in assay [8], 100%; in [9], 100%; in [10] it was 100%; in assay [11], 93%; in assay [12], 100%. In addition, the Activity in [13] was 96%; in assay [14], 92%; in [15] it was 71%; in assay [16] it was 100%; in [17], 100%; in assay [18], 82%. Also, the Activity was 100% in assay [19], 100% in assay [20], 99% in assay [21] and 5.6% in assay [22].
